Test results taken from ChEMBL document CHEMBL3286358, “Biological evaluation of tanshindiols as EZH2 histone methyltransferase inhibitors” (Bioorg Med Chem Lett, 2014).
Values belong to the molecule of their own block, whether it stands above or below them. The source made the active and inactive calls. The rule behind the calls is not given here.

What was measured:
[1] = target: EZH2/SUZ12/EED complex (Homo sapiens) (UniProt Q15910+O75530+Q15022); experiment: (§1) Inhibition of EZH2 histone methyltransferase activity in EZH2/SUZ12/EED protein complex (unknown origin) using histone H3 peptide/S-adenosylmethionine as substrate after 2 hrs by TR-FRET assay
EZH2/SUZ12/EED complex (Homo sapiens), sequence (O75530 2-441 partner limits assumed): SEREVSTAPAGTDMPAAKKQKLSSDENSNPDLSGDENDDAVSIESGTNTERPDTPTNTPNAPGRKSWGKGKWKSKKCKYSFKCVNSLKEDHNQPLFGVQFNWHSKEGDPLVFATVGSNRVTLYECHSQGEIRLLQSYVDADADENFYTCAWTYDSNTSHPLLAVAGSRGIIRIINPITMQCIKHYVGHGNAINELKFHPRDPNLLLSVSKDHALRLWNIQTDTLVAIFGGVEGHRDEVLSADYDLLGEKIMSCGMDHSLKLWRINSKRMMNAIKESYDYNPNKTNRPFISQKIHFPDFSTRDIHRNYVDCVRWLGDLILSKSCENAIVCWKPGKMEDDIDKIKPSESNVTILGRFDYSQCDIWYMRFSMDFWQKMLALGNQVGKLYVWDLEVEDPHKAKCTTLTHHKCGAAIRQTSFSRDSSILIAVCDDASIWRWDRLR
EZH2/SUZ12/EED complex (Homo sapiens), sequence (Q15022 whole entry partner): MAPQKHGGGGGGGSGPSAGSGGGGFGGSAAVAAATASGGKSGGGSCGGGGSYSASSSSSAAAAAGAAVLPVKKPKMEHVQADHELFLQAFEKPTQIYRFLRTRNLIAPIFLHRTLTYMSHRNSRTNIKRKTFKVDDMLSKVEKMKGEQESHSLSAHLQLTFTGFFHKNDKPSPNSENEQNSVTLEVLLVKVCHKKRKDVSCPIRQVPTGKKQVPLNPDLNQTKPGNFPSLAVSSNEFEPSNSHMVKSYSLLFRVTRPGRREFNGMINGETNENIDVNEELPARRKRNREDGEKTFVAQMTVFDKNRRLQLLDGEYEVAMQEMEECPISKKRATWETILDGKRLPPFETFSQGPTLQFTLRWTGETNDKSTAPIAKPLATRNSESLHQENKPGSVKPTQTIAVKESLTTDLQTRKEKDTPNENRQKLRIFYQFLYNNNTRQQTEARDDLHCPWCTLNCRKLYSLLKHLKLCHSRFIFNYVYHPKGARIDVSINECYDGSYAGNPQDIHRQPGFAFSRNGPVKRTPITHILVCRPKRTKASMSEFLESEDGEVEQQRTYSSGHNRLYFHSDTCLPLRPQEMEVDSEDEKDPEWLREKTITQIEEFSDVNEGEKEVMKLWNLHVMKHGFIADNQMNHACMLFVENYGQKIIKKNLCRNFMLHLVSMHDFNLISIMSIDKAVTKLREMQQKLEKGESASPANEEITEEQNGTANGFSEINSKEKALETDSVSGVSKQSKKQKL
EZH2/SUZ12/EED complex (Homo sapiens), sequence (Q15910 whole entry): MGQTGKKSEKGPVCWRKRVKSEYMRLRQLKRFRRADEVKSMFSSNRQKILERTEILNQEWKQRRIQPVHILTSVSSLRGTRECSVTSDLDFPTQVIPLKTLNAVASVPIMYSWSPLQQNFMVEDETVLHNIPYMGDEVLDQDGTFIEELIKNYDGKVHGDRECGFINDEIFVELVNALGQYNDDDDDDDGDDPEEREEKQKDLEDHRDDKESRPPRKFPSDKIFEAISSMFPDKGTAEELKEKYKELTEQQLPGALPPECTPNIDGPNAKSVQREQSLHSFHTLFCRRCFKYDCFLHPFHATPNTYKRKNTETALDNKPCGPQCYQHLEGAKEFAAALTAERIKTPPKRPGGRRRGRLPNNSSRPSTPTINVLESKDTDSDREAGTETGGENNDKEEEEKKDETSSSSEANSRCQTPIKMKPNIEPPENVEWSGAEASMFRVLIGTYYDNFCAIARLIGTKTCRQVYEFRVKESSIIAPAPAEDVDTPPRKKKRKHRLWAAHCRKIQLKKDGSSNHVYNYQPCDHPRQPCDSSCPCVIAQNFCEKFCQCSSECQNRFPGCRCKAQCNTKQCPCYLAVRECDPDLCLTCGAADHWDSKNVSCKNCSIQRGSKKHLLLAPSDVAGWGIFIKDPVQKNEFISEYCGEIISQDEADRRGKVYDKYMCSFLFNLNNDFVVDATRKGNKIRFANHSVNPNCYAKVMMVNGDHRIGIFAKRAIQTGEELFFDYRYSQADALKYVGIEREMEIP

EZH2/SUZ12/EED complex = EZH2/SUZ12/EED complex (Homo sapiens, UniProt O75530+Q15022+Q15910); experiment: as §1
EZH2/SUZ12/EED complex, sequence (Q15910 whole entry): as above
EZH2/SUZ12/EED complex, sequence (O75530 whole entry): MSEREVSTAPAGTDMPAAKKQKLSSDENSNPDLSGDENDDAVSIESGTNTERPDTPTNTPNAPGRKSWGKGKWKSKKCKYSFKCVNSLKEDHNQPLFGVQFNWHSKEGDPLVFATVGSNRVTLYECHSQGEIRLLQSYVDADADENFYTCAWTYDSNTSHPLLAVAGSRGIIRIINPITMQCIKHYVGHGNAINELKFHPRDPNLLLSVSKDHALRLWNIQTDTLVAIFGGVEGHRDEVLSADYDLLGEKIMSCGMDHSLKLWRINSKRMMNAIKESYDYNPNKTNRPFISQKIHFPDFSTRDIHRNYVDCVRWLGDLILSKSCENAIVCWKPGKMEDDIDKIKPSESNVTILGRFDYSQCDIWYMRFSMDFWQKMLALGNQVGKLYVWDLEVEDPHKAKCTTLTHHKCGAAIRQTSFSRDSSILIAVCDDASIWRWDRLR
EZH2/SUZ12/EED complex, sequence (Q15022 whole entry): as the sequence (Q15022 whole entry partner) above

[2] = Cytotoxicity against human Pfeiffer cells expressing EZH2 […] mutant assessed as growth inhibition after 72 hrs by WST-1 assay; type: functional
In short: (§2)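 Growth inhibition of tumour lines read by WST-1 viability assay. GI50 taken as the half-maximal growth-inhibitory concentration.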

[3] = Cytotoxicity against human U2932 cells assessed as growth inhibition after 72 hrs by WST-1 assay; type: functional; details: U2932, 72 h; in short: as §2
Daudi = experiment: Cytotoxicity against human Daudi cells assessed as growth inhibition after 72 hrs by WST-1 assay; type: functional; in short: as §2
PC-3 = experiment: Cytotoxicity against human PC3 cells assessed as growth inhibition after 72 hrs by WST-1 assay; type: functional; details: PC-3, 72 h; in short: as §2
T98G = experiment: Cytotoxicity against human T98G cells assessed as growth inhibition after 72 hrs by WST-1 assay; type: functional; in short: as §2
[4] = Cytotoxicity against human U87MG cells assessed as growth inhibition after 72 hrs by WST-1 assay; type: functional, U-87MG ATCC; details: U-87 MG; in short: as §2
A549 = experiment: Cytotoxicity against human A549 cells assessed as growth inhibition after 72 hrs by WST-1 assay; type: functional; details: A549, 72 h; in short: as §2
[5] = Cell cycle arrest in human Pfeiffer cells assessed as accumulation at sub-G1 phase at 1 uM after 72 hrs (reference value: 9%); type: functional, cell-based
In short: (§3)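 Pfeiffer cells (DLBCL carrying EZH2 A677G) exposed 72 h to 1, 2.5 or 5 µM, with untreated control. DNA content histograms are gated as M1 sub-G1, M2 G1, M3 S and M4 G2/M. Values are the percentage of cells in each gate.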

[6] = Cell cycle arrest in human Pfeiffer cells assessed as accumulation at sub-G1 phase at 2.5 uM after 72 hrs (reference value: 9%); type: functional, cell-based; in short: as §3
[7] = Cell cycle arrest in human Pfeiffer cells assessed as accumulation at sub-G1 phase at 5 uM after 72 hrs (reference value: 9%); type: functional, cell-based; in short: as §3
[8] = Cell cycle arrest in human Pfeiffer cells assessed as accumulation at G1 phase at 1 uM after 72 hrs (reference value: 59%); type: functional, cell-based; in short: as §3
[9] = Cell cycle arrest in human Pfeiffer cells assessed as accumulation at G1 phase at 2.5 uM after 72 hrs (reference value: 59%); type: functional, cell-based; in short: as §3
[10] = Cell cycle arrest in human Pfeiffer cells assessed as accumulation at G1 phase at 5 uM after 72 hrs (reference value: 59%); type: functional, cell-based; in short: as §3
[11] = Cell cycle arrest in human Pfeiffer cells assessed as accumulation at S phase at 1 uM after 72 hrs (reference value: 21%); type: functional, cell-based; in short: as §3
[12] = Cell cycle arrest in human Pfeiffer cells assessed as accumulation at S phase at 2.5 uM after 72 hrs (reference value: 21%); type: functional, cell-based; in short: as §3
[13] = Cell cycle arrest in human Pfeiffer cells assessed as accumulation at S phase at 5 uM after 72 hrs (reference value: 21%); type: functional, cell-based; in short: as §3
[14] = Cell cycle arrest in human Pfeiffer cells assessed as accumulation at G2/M phase at 1 uM after 72 hrs (reference value: 10%); type: functional, cell-based; in short: as §3
[15] = Cell cycle arrest in human Pfeiffer cells assessed as accumulation at G2/M phase at 2.5 uM after 72 hrs (reference value: 10%); type: functional, cell-based; in short: as §3
[16] = Cell cycle arrest in human Pfeiffer cells assessed as accumulation at G2/M phase at 5 uM after 72 hrs (reference value: 10%); type: functional, cell-based; in short: as §3
Pfeiffer [17] = experiment: Induction of apoptosis in human Pfeiffer cells assessed as DNA content at 1 to 5 uM after 72 hrs by DAPI staining-based analysis; type: functional, cell-based; in short: as §3
Pfeiffer [18] = experiment: Induction of apoptosis in human Pfeiffer cells assessed as increase in cleaved caspase-3 level at 1 to 3 uM after 72 hrs by Western blotting analysis; type: functional, cell-based
In short: (§4)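 Pfeiffer cells treated 72 h. Lysates analysed by Western blot for apoptosis markers.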

Pfeiffer [19] = experiment: Induction of apoptosis in human Pfeiffer cells assessed as increase in cleaved caspase-7 level at 1 to 3 uM after 72 hrs by Western blotting analysis; type: functional, cell-based; in short: as §4
Pfeiffer [20] = experiment: Induction of apoptosis in human Pfeiffer cells assessed as increase in cleaved PARP level at 1 to 3 uM after 72 hrs by Western blotting analysis; type: functional, cell-based; in short: as §4
[21] = target: EZH2/SUZ12/EED/RBBP7/RBBP4; experiment: Competitive inhibition of EZH2 histone methyltransferase activity in EZH2/SUZ12/EED/RbAp46/48 (unknown origin) using histone H3 peptide/varying concentration of S-adenosylmethionine as substrate after 2 hrs by Lineweaver-Burk plot analysis; type: protein-complex assay, Homo sapiens
In short: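 PRC2 complex (EZH2, EED, SUZ12, RbAp46/48) as enzyme. Histone H3 peptide fixed at 150 nM, SAM varied. Inhibitor at 0, 0.625, 1.25 and 2.5 µM.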

[22] = Inhibition of EZH2 histone methyltransferase […] mutant in EZH2/SUZ12/EED/RbAp46/48 protein complex (unknown origin) using histone H3 peptide/S-adenosylmethionine as substrate after 2 hrs by Lineweaver-Burk plot analysis; design: species or system Homo sapiens
In short: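 EZH2 A677G mutant activity measured with inhibitor at 0, 0.625, 1.25 and 2.5 µM. Inhibition mode analysed by Lineweaver–Burk plot.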

[23] = target: Histone-lysine N-methyltransferase EZH2 (Homo sapiens) (UniProt Q15910); details: 1 to 3 uM
Histone-lysine N-methyltransferase EZH2 (Homo sapiens), sequence (Q15910 whole entry, looked up): as the sequence (Q15910 whole entry) above

[24] = target: Histone-lysine N-methyltransferase EZH2 (Homo sapiens) (UniProt Q15910); details: 3 uM
[25] = target: Histone-lysine N-methyltransferase EZH2 (Homo sapiens) (UniProt Q15910); details: 3 uM; remark: listed apart in the source

inhibition [1]: Dose-dependent effect
IC50 (EZH2/SUZ12/EED complex): 0.55 µM
Ki [21]: 0.194 µM
Ki [22]: 0.176 µM
inhibition [23]: Active
inhibition [24]: 50%
inhibition [25]: 50%
Structure (SMILES): Cc1coc2c1C(=O)C(=O)c1c-2ccc2c1CC[C@@H](O)[C@]2(C)O
GI50 [2]: 1.5 µM
GI50 [3]: 9.5 µM
GI50 (Daudi): 10.6 µM
GI50 (PC-3): 4 µM
GI50 (T98G): 6 µM
GI50 [4]: 5.7 µM
GI50 (A549): 4.2 µM
Activity [5]: 11%
Activity [6]: 13%
Activity [7]: 21%
Activity [8]: 58%
Activity [9]: 51%
Activity [10]: 41%
Activity [11]: 20%
Activity [12]: 24%
Activity [13]: 29%
Activity [14]: 11%
Activity [15]: 11%
Activity [16]: 7%
Activity (Pfeiffer [17]): Active
Activity (Pfeiffer [18]): Active
Activity (Pfeiffer [19]): Active
Activity (Pfeiffer [20]): Active

inhibition [1]: Dose-dependent effect
IC50 (EZH2/SUZ12/EED complex): 4.8 µM
Structure (SMILES): Cc1coc2c1C(=O)C(=O)c1c-2ccc2c1CCCC2(C)CO (configuration not stated) [TANSHINONE IIB]

The next lines start with the molecule.

Structure (SMILES): Cc1coc2c1C(=O)C(=O)c1c-2ccc2c1CCCC2(C)C [TANSHINONE IIA]
inhibition [1]: Dose-dependent effect
IC50 (EZH2/SUZ12/EED complex): 28.1 µM

Structure (SMILES): Cc1coc2c1C(=O)C(=O)c1c-2ccc2c1CC[C@H](O)[C@]2(C)O
inhibition [1]: Dose-dependent effect
IC50 (EZH2/SUZ12/EED complex): 0.52 µM

Structure (SMILES): Cc1coc2c1C(=O)C(=O)c1c-2ccc2c(C)cccc12 [TANSHINONE I]
inhibition [1]: Dose-dependent effect
IC50 (EZH2/SUZ12/EED complex): 8.9 µM

Structure (SMILES): COC(=O)[C@@]1(C)CCCc2c1ccc1c2C(=O)C(=O)c2c(C)coc2-1 [METHYL TANSHINONATE]
inhibition [1]: Dose-dependent effect
IC50 (EZH2/SUZ12/EED complex): 9.6 µM

Structure (SMILES): CC[C@H](C)n1cc(C)c2c(C(=O)NCc3c(C)cc(C)[nH]c3=O)cc(-c3ccc(N4CCNCC4)nc3)cc21 [GSK2816126]
GI50 [2]: 0.18 µM
GI50 [3]: 6.7 µM
GI50 (Daudi): 11.2 µM
GI50 (PC-3): 9.4 µM
GI50 (T98G): 12.6 µM
GI50 [4]: 28.5 µM
GI50 (A549): 18.7 µM
